TRPC4 inh: inhibitors of mouse TRPC4 channel, primary screen, Fluo4 calcium, HEK293 TRPC4beta/mu-opioid cells; Short transient receptor potential channel 4 (Mus musculus), Q9QUQ5; 300,000 compounds, 0.39% hits; DAMGO-evoked Fluo4 calcium flux; stronger effect = lower value; B-score at 10 µM; AID 2247, 2010;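 active = B-score over 3 SD under the library average, no early fluorescence shift, positive overall ratio signal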
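Signal: kinetic Fluo4 fluorescence imaging of calcium influx. Material: stable TRPC4beta/mu-opioid receptor HEK293 cells. Probe or stimulus: DAMGO in two steps, submaximal then maximal.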
TRPC4 act: activators of mouse TRPC4 channel, primary screen, Fluo4 calcium, HEK293 TRPC4beta/mu-opioid cells | Short transient receptor potential channel 4 (Mus musculus), Q9QUQ5 | Fluo4 calcium fluorescence; stronger effect = higher value | B-score at 10 µM | 310,000 compounds, 0.49% hits;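 active = B-score above 5 SD of library B-scores, and initial fluorescence ratio not above library mean plus 5 SD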;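 note: positive B-score marks a calcium rise read as TRPC4 activation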
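Assay system: HEK293 stable line with TRPC4beta plus mu-opioid receptor; schedule: 45 min room-temperature Fluo4 loading, 110 s read; technique: kinetic Fluo4 calcium fluorescence; evaluation: integrated baseline-normalised fluorescence ratio, converted to per-well B score; controls: buffer (low) and maximal DAMGO (high)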
Pemphigus Ab inh: inhibitors of pemphigus antibody binding to DSG3, primary screen, biochemical, bead-based, flow cytometry, scFv-GFP | AID 588358, 2011 | 310,000 compounds, 0.48% hits | Desmoglein-3 (Homo sapiens), P32926 | binding (percent of control), % at 10 µM | DSG3-coupled beads, scFv-anti-DSG3-GFP binding; stronger effect = lower value;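 active = binding more than 3 SD below its plate's average and above zero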
TRPC6 activator: mouse TRPC6 channel activators, primary screen, cell-based, HEK293, membrane potential dye; 310,000 compounds, 0.13% hits; B-score at 10 µM; AID 2550, 2010; HEK293-TRPC6 membrane potential dye fluorescence; stronger effect = higher value;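 active = B-score of the integrated fluorescence ratio above library mean plus 3 SD, and starting fluorescence ratio within library mean plus 5 SD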;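 note: higher score means more depolarization so channel activation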
Target sequence (Q61143 whole entry, looked up): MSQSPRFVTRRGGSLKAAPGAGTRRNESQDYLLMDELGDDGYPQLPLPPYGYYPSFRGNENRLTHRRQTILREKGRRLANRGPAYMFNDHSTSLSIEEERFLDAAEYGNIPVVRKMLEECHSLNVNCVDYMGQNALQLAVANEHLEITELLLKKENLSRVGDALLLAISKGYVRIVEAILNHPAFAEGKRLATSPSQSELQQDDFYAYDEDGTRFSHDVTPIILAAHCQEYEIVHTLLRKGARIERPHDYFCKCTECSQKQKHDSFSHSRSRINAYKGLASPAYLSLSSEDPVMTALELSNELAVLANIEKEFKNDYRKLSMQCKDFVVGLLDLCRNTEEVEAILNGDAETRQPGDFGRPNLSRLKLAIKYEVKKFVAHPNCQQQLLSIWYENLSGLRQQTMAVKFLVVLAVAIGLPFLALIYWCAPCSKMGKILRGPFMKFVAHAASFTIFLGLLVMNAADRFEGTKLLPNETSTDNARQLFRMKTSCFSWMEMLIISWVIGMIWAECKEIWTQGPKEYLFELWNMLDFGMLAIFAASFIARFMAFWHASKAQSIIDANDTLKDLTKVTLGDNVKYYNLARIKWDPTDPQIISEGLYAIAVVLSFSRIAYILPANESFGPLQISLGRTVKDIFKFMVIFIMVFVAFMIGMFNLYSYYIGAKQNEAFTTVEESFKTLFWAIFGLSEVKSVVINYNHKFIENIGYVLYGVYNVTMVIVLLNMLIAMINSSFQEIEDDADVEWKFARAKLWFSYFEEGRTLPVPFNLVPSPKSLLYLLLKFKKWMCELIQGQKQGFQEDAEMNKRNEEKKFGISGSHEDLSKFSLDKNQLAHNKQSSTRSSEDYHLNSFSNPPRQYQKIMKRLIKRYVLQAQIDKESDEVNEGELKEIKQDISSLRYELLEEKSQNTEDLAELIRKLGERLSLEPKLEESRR
TRPC4 potent: positive allosteric modulators of TRPC4, primary screen, cell-based, mouse TRPC4beta, HEK293 mu-opioid, Fluo-4 calcium | Short transient receptor potential channel 4 (Mus musculus), Q9QUQ5 | DAMGO EC20, Fluo-4 Ca2+ flux; stronger effect = higher value | B-score at 10 µM | 310,000 compounds, 0.42% hits;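 active = B-score of calcium response area above 5 SD of library B-scores, with initial fluorescence ratio within 5 SD of library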;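 note: B-score of integrated fluorescence ratio over time as area under calcium response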
TRPC6 inh: mouse TRPC6 channel inhibitors, primary screen, cell-based, HEK293, membrane potential dye; Short transient receptor potential channel 6 (Mus musculus), Q61143; AID 2553, 2010; ACh-evoked depolarization; stronger effect = lower value; B-score at 10 µM; 310,000 compounds, 1.1% hits;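 active = B-score under library mean minus 3 SD, initial fluorescence not abnormally high, positive integrated signal ratio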;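 note: B-score derived from integrated fluorescence ratio over the kinetic read; more negative B-score means stronger inhibition of depolarization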
TRPC4 sel inh 2: second check of whether TRPC6 inhibitors also affect mouse TRPC4. HEK293 TRPC4/MOR, membrane potential dye fluorescence; channel activated by saturating DAMGO dose. shares compounds with TRPC6 inh. 920 compounds, 42% hits. AID 2776. inhibition, % at 10 µM;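 active = compounds whose fluorescence signal differed from control wells by over 3 SD, either direction, in both duplicate plates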
TRPC4 spec: mouse TRPC4 modulation by TRPC6 hits, confirmation, selectivity assay for TRPC6 inhibitor project, cell-based, HEK293 TRPC4/mu-opioid, membrane potential dye | membrane potential fluorescence | 920 compounds, 61% hits | AID 2777, 2010 | shares compounds with TRPC6 inh | activity change, negative = inhibition, % at 10 µM;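 active = rise or fall in signal beyond 3 SD of buffer-only wells in both replicate plates, either sign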;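 note: integrated kinetic ratio of fluorescence range over baseline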
HEK293 MPD ctr 2-1: nonspecific membrane potential effects, parental HEK293, confirmation, counter-screen for TRPC6 inhibitor project, cell-based, second counter screen | shares compounds with TRPC6 inh | parental HEK293 membrane potential dye fluorescence; maximal acetylcholine challenge after compound addition | signal change vs control, % at 10 µM | 920 compounds, 31% hits;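 active = membrane potential signal moving either way by over 3 SD of the maximum-effect control, in both duplicate plates, meaning non-specific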
HEK293 MPD ctr-1: membrane potential modulation in parental HEK293, confirmation, counter-screen for TRPC6 inhibitor project, cell-based | shares compounds with TRPC6 inh | 920 compounds, 60% hits | parental HEK293 membrane potential dye fluorescence | AID 2780, 2010 | membrane potential signal change, % at 10 µM;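 active = membrane potential signal shifting up or down by more than 3 SD of buffer-only wells, on both duplicate plates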
HEK293 MPD ctr-2: parental HEK293 membrane potential modulation, confirmation, counter-screen for TRPC6 modulator project, cell-based | shares compounds with TRPC6 inh | membrane potential dye fluorescence | membrane potential signal change, % at 10 µM | 2,400 compounds, 51% hits | AID 488924, 2010;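 active = membrane potential signal moves up or down beyond 5 SD from buffer-only wells, on both duplicate plates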
HEK293 MPD ctr 2-2: parental HEK293 nonspecific activity of TRPC6 modulators, second screen; 2,400 compounds, 14% hits; membrane potential dye fluorescence; after compound, maximal acetylcholine stimulation; inhibition, % at 10 µM; shares compounds with TRPC6 inh;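 active = membrane potential signal drops by more than 5 SD from the mean control signal, in both duplicate plates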;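 note: plate controls were acetylcholine ECmax control wells for no effect and buffer only wells for full effect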
TRPC4 ctr mod: TRPC4 modulation by TRPC6 hit compounds, confirmation, selectivity assay for TRPC6 modulator project, cell-based, HEK293 TRPC4/mu-opioid, membrane potential dye, mouse | 2,400 compounds, 69% hits | shares compounds with TRPC6 inh | AID 488927, 2010 | percent change from control (negative = decrease, positive = increase), % at 10 µM | membrane potential fluorescence;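 active = membrane potential signal moved up or down beyond 5 SD of buffer control wells, in both duplicate plates, actives on both sides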;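 note: plate controls were assay buffer wells for no effect and DAMGO maximal-effect wells for full effect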
TRPC4 ctr inh 2: second check of whether TRPC6 modulators also affect mouse TRPC4; shares compounds with TRPC6 inh; inhibition, % at 10 µM; HEK293 TRPC4/mu-opioid, membrane potential dye fluorescence; stimulated with maximal-effect DAMGO; 2,400 compounds, 55% hits; AID 488928;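 active = drop in membrane potential signal beyond 5 SD of the control wells in both duplicate plates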;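 note: TRPC4 counter screen for TRPC6 hits run under conditions tuned for TRPC6 not TRPC4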
TRPC6 block conf: mouse TRPC6 channel inhibitors, confirmation, HEK293 cells, membrane potential dye, duplicate | shares compounds with TRPC6 inh | ACh-evoked depolarization | inhibition, % at 10 µM | 3,300 compounds, 43% hits | AID 488960, 2010;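 active = fluorescence ratio falls more than 5 SD below the full-stimulation control mean, in both duplicate runs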;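 note: integrated fluorescence ratio of peak minus minimum over baseline after agonist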
TRPC6 act conf: mouse TRPC6 channel activators, confirmation, HEK293 cells, membrane potential dye, duplicate; 2,800 compounds, 11% hits; HEK293-TRPC6 membrane potential dye fluorescence, FDSS; shares compounds with TRPC6 inh; activation, % at 10 µM;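 active = ratio signal rise beyond 5 SD above unstimulated control wells' mean, seen in both duplicate runs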;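 note: plate controls were buffer EC0 wells for no effect and acetylcholine ECmax response for full effect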
* hit, by the source's call; i = inactive; . = no result shown. This is a sample that favours compounds with a hit; in the whole collection about 2.5% have one here.

SMILES | TRPC4 inh | TRPC4 act | Pemphigus Ab inh | TRPC6 activator | TRPC4 potent | TRPC6 inh | HEK293 MPD ctr-2 | HEK293 MPD ctr 2-2 | TRPC4 ctr mod | TRPC4 ctr inh 2 | TRPC6 block conf | TRPC6 act conf | others
CC1CCN(CC(O)CN2c3ccccc3Sc3ccccc32)CC1 (configuration not stated) | i | i | 100 | i | i | -6.7* | . | . | . | . | i | i | TRPC4 sel inh 2=66%*;TRPC4 spec=1.4%*;HEK293 MPD ctr 2-1=i;HEK293 MPD ctr-1=i
CC(=O)Nc1ccc(S(=O)(=O)NC2=C(N3CCN(Cc4ccccc4)CC3)C(=O)c3ccccc3C2=O)cc1 | -6* | i | 112 | i | i | -6.6* | -224%* | i | -34%* | 90%* | 68%* | i
CCOC(=O)c1cnc2ccc(C(=O)OC)cc2c1Nc1ccc(C(=O)O)cc1 | i | i | 103 | i | i | -5.2* | -248%* | i | -37%* | 43%* | i | i
Cc1ccc(S(=O)(=O)N(C)CCN(C)S(=O)(=O)c2ccc(C)cc2)cc1 | . | . | 91 | . | . | . | . | . | . | . | . | .
CC(C)(C)Nc1c2ccccc2nc2ccccc12 | i | i | 131 | i | i | -8.9* | -202%* | i | -34%* | 87%* | 53%* | i
